Experimental data reported in PMC6912599 (European journal of medicinal chemistry, 2018).
Read-outs that look alike come from different tables or passages of the source.

Legend:
[1] = tested on: tadpoles; details: read-out: published anesthetic EC50s; tadpole LoRR; cited from earlier work
[2] = tested on: tadpoles; experiment: Loss of righting reflexes; format: in vivo, tadpole
[3] = molecular target: T1, α1β3 GABAAR (Homo sapiens, UniProt P14867+P28472); experiment: Inhibition of [3H]21-pTFDBzox-AP photolabeling of purified α1β3 GABAAR; format: binding; details: for inhibition of photolabeling at high concentrations: same extent as 30 μM allopregnanolone
T1 sequence (P14867 28-456): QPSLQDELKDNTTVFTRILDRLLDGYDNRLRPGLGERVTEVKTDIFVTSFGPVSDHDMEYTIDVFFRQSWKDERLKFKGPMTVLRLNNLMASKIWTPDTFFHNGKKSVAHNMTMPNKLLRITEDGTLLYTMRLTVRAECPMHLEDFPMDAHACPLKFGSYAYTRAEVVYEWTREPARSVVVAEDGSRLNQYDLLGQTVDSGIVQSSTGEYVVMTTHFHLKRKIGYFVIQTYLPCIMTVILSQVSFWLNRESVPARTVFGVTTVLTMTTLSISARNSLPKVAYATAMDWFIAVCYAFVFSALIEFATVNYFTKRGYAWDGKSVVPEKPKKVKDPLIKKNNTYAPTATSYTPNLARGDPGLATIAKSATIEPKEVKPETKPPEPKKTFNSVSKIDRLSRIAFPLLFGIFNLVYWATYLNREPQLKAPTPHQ
T1 sequence (P28472 26-473): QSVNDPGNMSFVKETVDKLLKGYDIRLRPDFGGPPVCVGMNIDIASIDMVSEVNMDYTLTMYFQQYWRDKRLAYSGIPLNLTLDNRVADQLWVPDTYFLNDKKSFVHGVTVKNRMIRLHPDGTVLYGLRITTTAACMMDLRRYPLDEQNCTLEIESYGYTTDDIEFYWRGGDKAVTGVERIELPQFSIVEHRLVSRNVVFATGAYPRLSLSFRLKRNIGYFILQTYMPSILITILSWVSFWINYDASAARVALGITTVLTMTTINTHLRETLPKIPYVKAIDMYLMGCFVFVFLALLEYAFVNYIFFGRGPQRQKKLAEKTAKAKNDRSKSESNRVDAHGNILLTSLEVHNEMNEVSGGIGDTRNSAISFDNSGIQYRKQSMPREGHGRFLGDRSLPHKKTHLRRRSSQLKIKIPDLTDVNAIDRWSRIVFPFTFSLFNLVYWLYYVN

[4] = molecular target: α1Q242Wβ3γ2L receptors (Homo sapiens, UniProt P14867+P28472, Q269W); experiment: Electrophysiology of steroid site mutant α1Q242Wβ3γ2L receptors in oocytes; format: cell-based; details: 10 μM steroid; EC5 GABA
Procedure, shortened: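 Female Xenopus laevis stage V oocytes were injected with up to 10 ng of α1Q242W, β3 and γ2L mRNA (1:1:3) and held ≥24 h. Two-electrode voltage clamp was run at −50 mV and 20–22°C, with ND96 (pH 7.4) superfusion at 2–3 mL/min.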

[5] = molecular target: T2, α1β3γ2L GABAAR (Homo sapiens, UniProt P14867+P28472); experiment: Modulation of 2 nM [3H]muscimol binding to α1β3γ2L GABAAR
Target sequence in this assay (P18507 40-475, one chain of several, further chain): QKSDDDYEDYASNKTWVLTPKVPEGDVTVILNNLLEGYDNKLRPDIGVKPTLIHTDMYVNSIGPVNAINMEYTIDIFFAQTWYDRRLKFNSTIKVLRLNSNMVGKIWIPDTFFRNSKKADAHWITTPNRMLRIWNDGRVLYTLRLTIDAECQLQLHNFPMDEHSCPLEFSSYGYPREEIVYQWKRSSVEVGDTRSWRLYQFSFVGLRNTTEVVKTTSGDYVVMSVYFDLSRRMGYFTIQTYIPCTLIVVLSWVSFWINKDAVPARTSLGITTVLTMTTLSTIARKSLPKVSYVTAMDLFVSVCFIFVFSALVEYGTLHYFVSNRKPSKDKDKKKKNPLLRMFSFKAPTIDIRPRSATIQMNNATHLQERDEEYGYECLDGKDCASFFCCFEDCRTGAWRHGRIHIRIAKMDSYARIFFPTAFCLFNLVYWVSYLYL

[6] = molecular target: T2, α1β3γ2L GABAAR; experiment: Voltage clamp electrophysiology of α1β3γ2L GABAAR expressed in Xenopus oocytes; format: cell-based; details: for enhancement of EC5 GABA-activated currents: 10 μM compound; for enhancement of EC5 GABA-activated currents / potentiation of EC5 GABA-activated chloride currents (up to): EC5 GABA (4 μM); for potentiation of EC5 GABA-activated chloride currents (up to): maximum concentration tested 100 μM
Target sequence in this assay (P18507 40-475 partner, one chain of several): as the sequence (P18507 40-475, one chain of several, further chain) above

[7] = molecular target: T1, α1β3 GABAAR; experiment: Voltage clamp electrophysiology of α1β3 GABAAR expressed in Xenopus oocytes; format: cell-based
[8] = molecular target: α1L264Tβ3γ2L receptors (Homo sapiens, UniProt P14867+P28472, L291T); experiment: Direct activation of spontaneously gating α1L264Tβ3γ2L receptors in oocytes; format: cell-based
[9] = molecular target: T1, α1β3 GABAAR; experiment: Modulation of 2 nM [3H]muscimol binding to α1β3 GABAAR
[10] = molecular target: α1β3γ2 GABAAR (Homo sapiens, UniProt P14867+P28472); experiment: Inhibition of [3H]21-pTFDBzox-AP photolabeling of purified α1β3γ2 GABAAR; format: binding; details: 30 μM; 0.8 μM [3H]21-pTFDBzox-AP
Chain of α1β3γ2 GABAAR (P18507 40-475 partner, one chain of several): as the sequence (P18507 40-475, one chain of several, further chain) above

Chain of α1L264Tβ3γ2L receptors (P18507 40-475, one chain of several): as the sequence (P18507 40-475, one chain of several, further chain) above
Chain of α1L264Tβ3γ2L receptors (P14867 28-456 L291T, one chain of several): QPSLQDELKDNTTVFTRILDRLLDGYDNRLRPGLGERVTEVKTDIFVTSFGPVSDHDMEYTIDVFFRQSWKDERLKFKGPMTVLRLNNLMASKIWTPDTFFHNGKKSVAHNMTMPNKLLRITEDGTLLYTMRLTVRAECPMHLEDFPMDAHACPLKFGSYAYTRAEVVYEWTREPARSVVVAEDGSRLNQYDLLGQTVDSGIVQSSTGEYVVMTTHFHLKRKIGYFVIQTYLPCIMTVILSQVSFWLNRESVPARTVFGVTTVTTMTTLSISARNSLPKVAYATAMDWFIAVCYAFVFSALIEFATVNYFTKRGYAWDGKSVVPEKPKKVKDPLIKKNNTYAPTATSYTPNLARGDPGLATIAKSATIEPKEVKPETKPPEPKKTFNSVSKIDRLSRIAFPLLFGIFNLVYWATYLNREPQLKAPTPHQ
Chain of α1Q242Wβ3γ2L receptors (P14867 28-456 Q269W, one chain of several): as the sequence (P14867 28-456 L291T, one chain of several) above, with Q242W, T264L counted along it
Chain of α1Q242Wβ3γ2L receptors (P18507 40-475 partner, one chain of several): as the sequence (P18507 40-475, one chain of several, further chain) above

**Q.** With `CC(=O)[C@H]1CC[C@H]2[C@@H]3CC[C@H]4C[C@H](O)CC[C@]4(C)[C@H]3C(=O)C[C@]12C` [alphaxalone, 5α-pregnan-3α-ol-11,20-dione, reference compound] as the compound, how does the EC50 [1] read?
**A.** 1 to 2 µM

**Q.** And the EC50 ([2]; read-out: anesthetic EC50 (LoRR), alphaxalone alone, 60 minutes equilibration)?
**A.** 1.4 ± 0.3 µM

**Q.** And the EC50 ([2]; read-out: anesthetic EC50 of alphaxalone, in constant presence of […] 21-pTFDBzox-AP)?
**A.** 0.92 ± 0.3 µM

**Q.** Which inhibition of photolabeling ([3]; 100 μM) does the source give for pregnenolone sulfate here?
**A.** no inhibition

**Q.** Which inhibition of photolabeling ([3]; 1 mM) does the source give for `CCOC(=O)c1cncn1[C@H](C)c1ccccc1` [etomidate] here?
**A.** no inhibition

**Q.** Which results are given for `CC(=O)[C@H]1CC[C@H]2[C@@H]3CC[C@@H]4C[C@H](O)CC[C@]4(C)[C@H]3CC[C@]12C` [pregnanolone, 5β-pregnan-3α-ol-20-one]?
**A.** IC50 [3]: 0.7 µM; inhibition of photolabeling at high concentrations [3]: 60%

**Q.** With “21-[4-(3-(Trifluoromethyl)-3H-diazirin-3-yl)benzoxy]allopregnanolone [21-pTFDBzox-AP]” as the compound, how does the “positive modulation in α1Q242W mutant receptors” value [4] read?
**A.** eliminated positive modulation

**Q.** What about the “Hill coefficient nH of [3H]muscimol binding enhancement” value (from here on “Hill coefficient nH”) ([5]; detergent/lipid micelles) of the same compound?
**A.** 1.15 ± 0.36

**Q.** And the “maximal enhancement of [3H]muscimol binding” value ([5]; detergent/lipid micelles)?
**A.** 135 ± 1%

**Q.** And the “Hill coefficient nH” value ([5]; membranes)?
**A.** 1.09 ± 0.22

**Q.** And the “maximal enhancement of [3H]muscimol binding” value ([5]; membranes)?
**A.** 199 ± 30%

**Q.** What about the “effect on GABA EC50” value ([6]; 5 μM) of the same compound?
**A.** did not reduce the GABA EC50

**Q.** And the “enhancement of EC5 GABA-activated currents” value [6]?
**A.** 2.6 ± 0.3 fold

**Q.** What about the “fitted maximal enhancement ratio” value ([6]; EC5 GABA, Hill slope constrained to 1.7) of the same compound?
**A.** 2.6 ± 0.3

**Q.** And the “enhancement of EC10 GABA-activated currents” value ([7]; 10 μM compound, EC10 GABA (1 μM))?
**A.** 2.1± 0.4 fold

**Q.** And the “fitted maximal enhancement ratio” value ([7]; EC10 GABA, Hill slope constrained to 1.7)?
**A.** 2.1 ± 0.4

**Q.** And the “current elicited as % of the maximal GABA response” value ([8]; 2 μM, no GABA)?
**A.** approximately 21%

**Q.** And the “direct increase of inward current in the absence of GABA” value ([8]; 2 μM, no GABA)?
**A.** about 50%

**Q.** What about the “antagonism of alphaxalone's anesthetic action” value ([2]; 2.5 or 10 μM 21-pTFDBzox-AP) of the same compound?
**A.** no significant antagonism

**Q.** And the “Loss of righting reflexes (LoRR)” value ([2]; tadpoles exposed to 1, 2, 3 and 10 μM)?
**A.** No LoRR

**Q.** And the “Hill coefficient nH” value ([9]; detergent/lipid micelles)?
**A.** 1.45 ± 0.51

**Q.** And the “maximal enhancement of [3H]muscimol binding” value ([9]; detergent/lipid micelles)?
**A.** 172 ± 6%

**Q.** What about the “Hill coefficient nH” value ([9]; membranes) of the same compound?
**A.** 1.71 ± 0.10

**Q.** What about the “maximal enhancement of [3H]muscimol binding” value ([9]; membranes) of the same compound?
**A.** 271 ± 7%

**Q.** Which results are given for `CC(=O)[C@H]1CC[C@H]2[C@@H]3CC[C@H]4C[C@H](O)CC[C@]4(C)[C@H]3CC[C@]12C` [allopregnanolone, 5α-pregnan-3α-ol-20-one]?
**A.** reduction of β subunit photolabeling ([3]; 30 μM, 0.8 μM [3H]21-pTFDBzox-AP): 60%; reduction of β subunit photolabeling [10]: 70%

**Q.** For `CC(=O)[C@H]1CC[C@H]2[C@@H]3CC4(N=N4)[C@H]4C[C@H](O)CC[C@]4(C)[C@H]3C(=O)C[C@]12C` [6-azi-OAP, 6-Azi-3α-hydroxy-5α-pregnane-11,20-dione], which “Hill coefficient nH” value ([5]; α1β3γ2 GABAARs) is on record?
**A.** 1.3 ± 0.15

**Q.** What about the “efficacy of modulation of [3H]muscimol binding” value ([5]; α1β3γ2 GABAARs) of the same compound?
**A.** 330 ± 9%

**Q.** What about the “decrease of GABA EC50” value ([6]; 15 μM 6-azi-OAP) of the same compound?
**A.** approximately 3 fold

**Q.** And the “potentiation of EC5 GABA-activated chloride currents (up to)” value [6]?
**A.** 10.1 ± 0.67 fold

**Q.** And the “effect on GABA dose-response curves compared with α1β3γ2L” value ([7]; 15 μM, not shown)?
**A.** similar

**Q.** Which inhibition of photolabeling ([3]; 60 μM) does the source give for `C=CC[C@@]1(c2cccc(C3(C(F)(F)F)N=N3)c2)C(=O)NC(=O)N(C)C1=O` [R-mTFD-MPAB] here?
**A.** no inhibition

**Q.** With `CC(=O)[C@H]1CC[C@H]2[C@@H]3CC4(N=N4)[C@@H]4C[C@H](O)CC[C@]4(C)[C@H]3C(=O)C[C@]12C` [6-azi-OP, 6-Azi-3α-hydroxy-5β-pregnane-11,20-dione] as the compound, how does the “Hill coefficient nH” value ([5]; α1β3γ2 GABAARs) read?
**A.** 1.6 ± 0.1

**Q.** What about the “efficacy of modulation of [3H]muscimol binding” value ([5]; α1β3γ2 GABAARs) of the same compound?
**A.** 241 ± 3%

**Q.** What about the “potentiation of EC5 GABA-activated chloride currents (up to)” value [6] of the same compound?
**A.** 8.0 ± 1.4 fold

**Q.** Which “outward currents as % of maximal GABA-induced inward currents” value ([8]; 2 mM) does the source give for Picrotoxin [reference compound] here?
**A.** about 40%

**Q.** What does the source list for `C[C@]12CC[C@@H](O)C[C@@H]1CC[C@@H]1[C@@H]2CC[C@]2(C)[C@@H](C(=O)CO)CC[C@@H]12` [THDOC, 5α-pregnan-3α, 21-diol-20-one, reference compound]?
**A.** positive modulation in α1Q242W mutant receptors [4]: eliminated positive modulation; enhancement of EC5 GABA-activated currents [6]: 16 ± 2.1 fold; inhibition of photolabeling at high concentrations [3]: 60%
